Measured values: ChEMBL document CHEMBL6083196, “Synthesis and cytotoxic activity of madecassic acid-silybin conjugate compounds in liver cancer cells” (2024)

Columns and labels:
HepG2 [1] = assay: Induction of apoptosis in human HepG2 cells assessed as fold change in caspase-3 level at 0.3 times GI50 incubated for 1 hr by colorimetric assay relative to control; format: functional
Method in brief: (§1)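 Lysates taken from HepG2 cells 1, 6 or 24 h after treatment at 0.3×, 1× or 3× GI50. Lysis on ice for 10 min, then 10 000 × g spin; protein measured by Bradford. 80 μg protein incubated with DTT and DEVD-pNA substrate for 1 h at 37 °C, in triplicate; absorbance read at 405 nm. Result expressed as fold change versus untreated cells. Camptothecin 0.5 μM as control; mean and SE reported.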

HepG2 [2] = assay: Induction of cell cycle arrest in human HepG2 cells assessed as accumulation at G0/G1 phase at IC50 incubated for 24 hrs by PI staining based flow cytometry (reference value: 24.63 %); format: functional
HepG2 [3] = assay: Induction of apoptosis in human HepG2 cells assessed as viable cells at GI50 incubated for 24 hrs by Annexin V-FITC/PI staining based flow cytometry (reference value: 88.62 %); format: functional
HepG2 [4] = assay: Induction of apoptosis in human HepG2 cells assessed as fold change in caspase-3 level at 0.3 times GI50 incubated for 24 hrs by colorimetric assay relative to control; format: functional; method in brief: as §1
[5] = Cytotoxicity against human Huh-7R cells incubated for 96 hrs by MTT assay; format: functional
Method in brief: (§2)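 Cells grown in DMEM with 10% FBS and 1% antibiotic at 37 °C, 5% CO2. Trypsinised, seeded at 3 × 10^4 cells per mL, treated over an eight-point titration for 96 h. MTT (0.5 mg mL−1) added for 4 h at 37 °C, formazan dissolved in DMSO, absorbance read at 570 nm. GI50 is the concentration halving the MTT signal versus untreated control. Ellipticine served as reference; n ≥ 3 repeats.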

HepG2 [6] = assay: Induction of cell cycle arrest in human HepG2 cells assessed as accumulation at G2/M phase at IC50 incubated for 24 hrs by PI staining based flow cytometry (reference value: 27.69 %); format: functional
HepG2 [7] = assay: Induction of apoptosis in human HepG2 cells assessed as fold change in caspase-3 level at 3 times GI50 incubated for 1 hr by colorimetric assay relative to control; format: functional; method in brief: as §1
HepG2 [8] = assay: Induction of apoptosis in human HepG2 cells assessed as late apoptotic cells at GI50 incubated for 24 hrs by Annexin V-FITC/PI staining based flow cytometry (reference value: 3.06 %); format: functional
HepG2 [9] = assay: Induction of apoptosis in human HepG2 cells assessed as viable cells at 3 times GI50 incubated for 24 hrs by Annexin V-FITC/PI staining based flow cytometry (reference value: 88.62 %); format: functional
HepG2 [10] = assay: Induction of apoptosis in human HepG2 cells assessed as fold change in caspase-3 level at GI50 incubated for 24 hrs by colorimetric assay relative to control; format: functional; method in brief: as §1
HepG2 [11] = assay: Induction of apoptosis in human HepG2 cells assessed as fold change in caspase-3 level at 3 times GI50 incubated for 24 hrs by colorimetric assay relative to control; format: functional; method in brief: as §1
HepG2 [12] = assay: Cytotoxicity against human HepG2 cells incubated for 96 hrs by MTT assay; format: functional; method in brief: as §2
HepG2 [13] = assay: Induction of cell cycle arrest in human HepG2 cells assessed as accumulation at G2/M phase at 3 times IC50 incubated for 24 hrs by PI staining based flow cytometry (reference value: 27.69 %); format: functional
HepG2 [14] = assay: Induction of apoptosis in human HepG2 cells assessed as fold change in caspase-3 level at GI50 incubated for 1 hr by colorimetric assay relative to control; format: functional; method in brief: as §1
HepG2 [15] = assay: Induction of apoptosis in human HepG2 cells assessed as necrotic cells at 3 times GI50 incubated for 24 hrs by Annexin V-FITC/PI staining based flow cytometry (reference value: 5.34 %); format: functional
HepG2 [16] = assay: Induction of apoptosis in human HepG2 cells assessed as early apoptotic cells at 3 times GI50 incubated for 24 hrs by Annexin V-FITC/PI staining based flow cytometry (reference value: 2.98 %); format: functional
HepG2 [17] = assay: Induction of cell cycle arrest in human HepG2 cells assessed as accumulation at S phase at IC50 incubated for 24 hrs by PI staining based flow cytometry (reference value: 46.83 %); format: functional
HepG2 [18] = assay: Induction of apoptosis in human HepG2 cells assessed as fold change in caspase-3 level at GI50 incubated for 6 hrs by colorimetric assay relative to control; format: functional; method in brief: as §1
HepG2 [19] = assay: Induction of cell cycle arrest in human HepG2 cells assessed as accumulation at G0/G1 phase at 3 times IC50 incubated for 24 hrs by PI staining based flow cytometry (reference value: 24.63 %); format: functional
HepG2 [20] = assay: Induction of apoptosis in human HepG2 cells assessed as late apoptotic cells at 3 times GI50 incubated for 24 hrs by Annexin V-FITC/PI staining based flow cytometry (reference value: 3.06 %); format: functional
Huh-7 = assay: Cytotoxicity against human Huh-7 cells incubated for 96 hrs by MTT assay; format: functional; method in brief: as §2
Hep 3B2 = assay: Cytotoxicity against human Hep3B cells incubated for 96 hrs by MTT assay; format: functional; method in brief: as §2
HepG2 [21] = assay: Induction of apoptosis in human HepG2 cells assessed as necrotic cells at GI50 incubated for 24 hrs by Annexin V-FITC/PI staining based flow cytometry (reference value: 5.34 %); format: functional
HepG2 [22] = assay: Induction of apoptosis in human HepG2 cells assessed as early apoptotic cells at GI50 incubated for 24 hrs by Annexin V-FITC/PI staining based flow cytometry (reference value: 2.98 %); format: functional
HepG2 [23] = assay: Induction of cell cycle arrest in human HepG2 cells assessed as accumulation at S phase at 3 times IC50 incubated for 24 hrs by PI staining based flow cytometry (reference value: 46.83 %); format: functional
HepG2 [24] = assay: Induction of apoptosis in human HepG2 cells assessed as fold change in caspase-3 level at 3 times GI50 incubated for 6 hrs by colorimetric assay relative to control; format: functional; method in brief: as §1
HepG2 [25] = assay: Induction of apoptosis in human HepG2 cells assessed as fold change in caspase-3 level at 0.3 times GI50 incubated for 6 hrs by colorimetric assay relative to control; format: functional; method in brief: as §1
HepG2 [26] = assay: Induction of apoptosis in human HepG2 cells assessed as fold change in caspase-3 level at 0.5 uM incubated for 24 hrs by colorimetric assay relative to control
HepG2 [27] = assay: Induction of apoptosis in human HepG2 cells assessed as early apoptotic cells incubated for 24 hrs by Annexin V-FITC/PI staining based flow cytometry (reference value: 2.98 %); format: functional
HepG2 [28] = assay: Induction of apoptosis in human HepG2 cells assessed as fold change in caspase-3 level at 0.5 uM incubated for 1 hr by colorimetric assay relative to control
HepG2 [29] = assay: Induction of apoptosis in human HepG2 cells assessed as viable cells incubated for 24 hrs by Annexin V-FITC/PI staining based flow cytometry (reference value: 88.62 %); format: functional
HepG2 [30] = assay: Induction of apoptosis in human HepG2 cells assessed as late apoptotic cells incubated for 24 hrs by Annexin V-FITC/PI staining based flow cytometry (reference value: 3.06 %); format: functional
HepG2 [31] = assay: Induction of apoptosis in human HepG2 cells assessed as necrotic cells incubated for 24 hrs by Annexin V-FITC/PI staining based flow cytometry (reference value: 5.34 %); format: functional
HepG2 [32] = assay: Induction of apoptosis in human HepG2 cells assessed as fold change in caspase-3 level at 0.5 uM incubated for 6 hrs by colorimetric assay relative to control

| SMILES | fold change (FC) (HepG2 [1]) | Activity (HepG2 [2]) | Activity (HepG2 [3]) | fold change (FC) (HepG2 [4]) | GI50 [5] | Activity (HepG2 [6]) | fold change (FC) (HepG2 [7]) | Activity (HepG2 [8]) | Activity (HepG2 [9]) | fold change (FC) (HepG2 [10]) | fold change (FC) (HepG2 [11]) | GI50 (HepG2 [12]) | Activity (HepG2 [13]) | fold change (FC) (HepG2 [14]) | Activity (HepG2 [15]) | Activity (HepG2 [16]) | Activity (HepG2 [17]) | fold change (FC) (HepG2 [18]) | Activity (HepG2 [19]) | Activity (HepG2 [20]) | other results |
| --- | --- | --- | --- | --- | --- | --- | --- | --- | --- | --- | --- | --- | --- | --- | --- | --- | --- | --- | --- | --- | --- |
| COc1cc([C@H]2Oc3cc([C@H]4Oc5cc(O)cc(O)c5C(=O)[C@@H]4OC(=O)CNC(=O)[C@]45CC[C@@H](C)[C@H](C)[C@H]4C4=CC[C@@H]6[C@@]7(C)C[C@@H](OC(C)=O)[C@H](OC(C)=O)[C@@](C)(COC(C)=O)[C@@H]7[C@H](O)C[C@@]6(C)[C@]4(C)CC5)ccc3O[C@@H]2CO)ccc1O | 0.59 | 26.72% | 71.11% | 1.62 | 14.2 µM | 9.78% | 1.69 | 4.92% | 84% | 1.86 | 1.37 | 32.5 µM | 11.8% | 0.76 | 13.81% | 1.28% | 61.09% | 1.09 | 27.07% | 0.91% | GI50 (Huh-7): 13.8 µM; GI50 (Hep 3B2): 9.61 µM; Activity (HepG2 [21]): 13.32%; Activity (HepG2 [22]): 10.65%; Activity (HepG2 [23]): 60.41%; fold change (FC) (HepG2 [24]): 1.27; fold change (FC) (HepG2 [25]): 0.76 |
| CC[C@@]1(O)C(=O)OCc2c1cc1n(c2=O)Cc2cc3ccccc3nc2-1 [CAMPTOTHECIN] |  |  |  |  |  |  |  |  |  |  |  |  |  |  |  |  |  |  |  |  | fold change (FC) (HepG2 [26]): 2.19; Activity (HepG2 [27]): 14.78%; fold change (FC) (HepG2 [28]): 1.94; Activity (HepG2 [29]): 79.08%; Activity (HepG2 [30]): 2.3%; Activity (HepG2 [31]): 3.85%; fold change (FC) (HepG2 [32]): 2.21 |
| C[C@H]1[C@H](C)CC[C@]2(C(=O)O)CC[C@]3(C)C(=CC[C@@H]4[C@@]5(C)C[C@@H](O)[C@H](O)[C@@](C)(CO)[C@@H]5[C@H](O)C[C@]43C)[C@H]12 [MADECASSIC ACID] | 0.74 | 19.29% | 80.48% | 0.99 | 215 µM | 21.51% | 0.97 | 4.29% | 72.03% | 0.68 | 0.54 | 161 µM | 20.71% | 0.94 | 8.44% | 13.37% | 58.52% | 1.16 | 54.22% | 6.16% | GI50 (Huh-7): 198 µM; GI50 (Hep 3B2): 178 µM; Activity (HepG2 [21]): 6.23%; Activity (HepG2 [22]): 9%; Activity (HepG2 [23]): 24.25%; fold change (FC) (HepG2 [24]): 1.71; fold change (FC) (HepG2 [25]): 0.81 |
